Converted amounts (≈) assume the structure as drawn. The source made the active and inactive calls. The calls are words filed in the database; no cut-off is given here. A value given as a limit tells only on which side of the number the result lay.

One data set deals with Candida albicans. The data set is described as follows: Antifungal activity against Candida albicans ATCC 10231 by broth dilution method. In kind it is functional.
For another data set, the system named is Escherichia coli. Nature of the data set: Antibacterial activity against Escherichia coli ATCC 25922 by broth microdilution method. Format: functional. In a few lines: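 MIC read by broth microdilution, run in duplicate.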
On the technique in general: Broth dilution looks for growth in wells or tubes with falling amounts of substance.

In a further data set the test system is Vero. Nature of the data set: Cytotoxicity against african green monkey Vero cells assessed as reduction in cell viability measured after 72 hrs by MTS assay. In kind it is cell-based. The following applies: Chlorocebus sabaeus. The gist of the method:
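Vero cells exposed to compounds, with viability read by MTS assay; IC50 derived from the viability data.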
A general note: Tetrazolium assays rely on reduction of a dye to a coloured formazan, in cell work by metabolically active cells.

The nature of data set [1]: Growth inhibition of african green monkey Vero cells at highest concentration measured after 72 hrs by MTS assay relative to control. The note with it: chlorocebus sabaeus, read-out: GI. In kind it is cell-based. In a few lines: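 Vero cells in MTS viability assay; the value is the percentage growth inhibition at the highest compound concentration tested.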
Another data set has as its system Staphylococcus aureus. Nature of the data set: Antibacterial activity against Staphylococcus aureus ATCC 29213 by broth microdilution method. Format: functional.
Data set [2] can be described thus: Induction of nitrite formation at 100 uM measured after 1 hr in presence of L-cysteine by Griess assay. In kind it is functional. In a few lines:
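Compound at 100 µM incubated with 5 mM L-cysteine in 50 mM phosphate buffer pH 7.4/methanol (1:1), 1 h at 37 °C; aliquots taken and nitrite quantified by Griess reaction.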
Background: Griess reagent forms a coloured azo dye with nitrite.

For orientation: MIC means the least concentration at which growth counts as inhibited. Take `C[C@@H]1[C@H](O)[C@@H](C)/C=C/C=C/C=C/C=C/C=C/C=C/C=C/[C@H](O[C@@H]2O[C@H](C)[C@@H](O)[C@H](N)[C@@H]2O)C[C@@H]2O[C@](O)(C[C@@H](O)C[C@@H](O)[C@H](O)CC[C@@H](O)C[C@@H](O)CC(=O)O[C@H]1C)C[C@H](O)[C@H]2C(=O)O` [AMPHOTERICIN B]: in the data set on Candida albicans, 0.027 µM (≈ 0.025 µg/mL) was the least that counted as inhibitory (MIC).
In general, IC50 refers to the concentration that gives 50% inhibition. Consider `Cc1c(/C=N/NS(=O)(=O)c2ccc([N+](=O)[O-])cc2)no[n+]1[O-]`, for which the results for the MIC against Escherichia coli, against Staphylococcus aureus and against Candida albicans were > 300 µM, > 100 µM and > 100 µM, respectively. In the data set with Vero, the IC50 was > 100 µM. The inhibition at 72 h in data set [1] was determined as 0%. The result in data set [2] was inactive.
As for `Cc1ccc(S(=O)(=O)N/N=C/c2no[n+]([O-])c2C)cc1`, the values for the MIC against Escherichia coli, in the data set on Staphylococcus aureus and with Candida albicans were 0.36 µM (≈ 0.107 µg/mL), > 100 µM and > 100 µM, respectively. The 50% inhibitory concentration (IC50) in the data set on Vero is > 100 µM. In data set [1], the inhibition at 72 h came to 8.38%. Besides, in data set [2], the result was inactive.
Take `Cc1c(/C=N/NS(=O)(=O)c2ccccc2)no[n+]1[O-]`: the MIC with Escherichia coli was 10.7 µM (≈ 3.03 µg/mL); in the data set on Staphylococcus aureus, > 100 µM; in the data set on Candida albicans, > 100 µM. Besides, the half-inhibitory concentration (IC50) in the data set on Vero is > 100 µM. Moreover, the inhibition at 72 h in data set [1] was determined as 63.4%. For the same compound, the outcome in data set [2] was inactive.
In the case of `COc1ccc(S(=O)(=O)N/N=C/c2no[n+]([O-])c2C)cc1`, the MIC is 77.8 µM (≈ 24.3 µg/mL) against Escherichia coli, > 100 µM against Staphylococcus aureus and > 100 µM with Candida albicans. Also, the half-inhibitory concentration (IC50) in the data set on Vero was > 100 µM. In data set [1], the inhibition at 72 h was found to be 0%. Moreover, the result in data set [2] was inactive.
Take GENTAMICIN: the results for the MIC in the data set with Escherichia coli and in the data set with Staphylococcus aureus were < 0.02 µM and 0.076 µM, respectively.
On to `CO[C@H]1/C=C/O[C@@]2(C)Oc3c(C)c(O)c4c(O)c(c(/C=N/N5CCN(C)CC5)c(O)c4c3C2=O)NC(=O)/C(C)=C\C=C\[C@H](C)[C@H](O)[C@@H](C)[C@@H](O)[C@@H](C)[C@H](OC(C)=O)[C@@H]1C` [RIFAMPIN], for which, in the data set with Vero, the IC50 was > 100 µM. Also, the inhibition at 72 h in data set [1] worked out at 44.8%.
As for `CC1(C)S[C@@H]2[C@H](NC(=O)[C@H](N)c3ccccc3)C(=O)N2[C@H]1C(=O)O` [AMPICILLIN], the MIC was 9.59 µM (≈ 3.35 µg/mL) in the data set on Escherichia coli and 1.1 µM (≈ 0.384 µg/mL) with Staphylococcus aureus.
Take `Cc1c(/C=N/NS(=O)(=O)c2ccc(C(C)(C)C)cc2)no[n+]1[O-]`: the figures for the minimum inhibitory concentration (MIC) in the data set with Escherichia coli, with Staphylococcus aureus and against Candida albicans were 287 µM (≈ 97.1 µg/mL), > 100 µM and > 100 µM, respectively. For the same compound, in the data set with Vero, the IC50 was > 100 µM. The inhibition at 72 h in data set [1] was determined as 74.8%. Also, the result in data set [2] was inactive.

These data come from ChEMBL document CHEMBL4425157, “New antibacterial agents: Hybrid bioisoster derivatives as potential E. coli FabH inhibitors” (Bioorg Med Chem Lett, 2016).
